We go through 3 compounds from ChEMBL document CHEMBL3588840, “An Isoflavone from Leiophyllum buxifolium and Its Antiproliferative Effect” (J Nat Prod, 2015).

One assay deals with MDA-MB-231. As to the kind of experiment: Antiproliferative activity against human MDA-MB-231 cells assessed as inhibition of cell proliferation incubated for 72 hrs by SRB assay. It counts as functional, cell-based. The note with it: MDA-MB-231, 72 h. The essentials:
(§1)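 Seeded at 1 × 10^4 cells/well (MCF-7: EMEM + 10% FBS; MDA-MB-231: EMEM + 10% NuSerum; NIH3T3: DMEM + 5% NuSerum + 1% antibiotics). Exposed to 1.25–40 μM final (DMSO stock diluted in water) for 72 h at 37 °C, 5% CO2. Day-0 plate used. Fixed with TCA (10% final, 4 °C, 1 h), stained with 0.4% SRB, dye dissolved in 10 mM Tris. IC50 derived. Podophyllotoxin and 0.5% DMSO as controls.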
For orientation: Sulforhodamine B stains cellular protein and so reports cell mass.

Assay [1] in a line: Antiproliferative activity against mouse NIH/3T3 cells assessed as inhibition of cell proliferation incubated for 72 hrs by SRB assay. It counts as cell-based. The note with it: NIH3T3, 72 h. The method, boiled down:
as §1

The next assay has as its system MCF7. The experiment in a line: Antiproliferative activity against human MCF7 cells assessed as inhibition of cell proliferation incubated for 72 hrs by SRB assay. It counts as functional, cell-based. The note with it: MCF7, 72 h. The method, boiled down:
as §1

The next assay deals with Artemia salina. The experiment in a line: Cytotoxicity against Artemia salina assessed as induction of shrimp mortality incubated for 24 hrs. It counts as functional. Conditions: for LC50: read-out: LD50 (the source's name).

On to `COc1cc([C@@H]2c3cc4c(cc3[C@H](O)[C@H]3COC(=O)[C@H]23)OCO4)cc(OC)c1OC` [PODOFILOX], for which the IC50 was found to be 0.079 µM in the assay with MDA-MB-231 and 0.084 µM in assay [1].
For the compound `COc1c(C)c(O)c2c(=O)c(-c3ccc(O)cc3)coc2c1C`, the figures for the half-maximal inhibitory concentration (IC50) (in the assay with MDA-MB-231; in assay [1]; with MCF7) were 7 µM, greater than 40 µM and greater than 40 µM, respectively. Moreover, the Activity entry in the assay with Artemia salina is “Dose-dependent effect”. Also, the LC50 in the assay with Artemia salina is 20.2 µM.
On to `COc1c(C)c(O)c2c(=O)cc(-c3ccc(O)cc3)oc2c1C` [SIDEROXYLIN], for which the IC50 in the assay with MDA-MB-231 was 36.9 µM; in assay [1] it was greater than 40 µM; with MCF7, 14.7 µM. The Activity entry in the assay on Artemia salina is “Dose-dependent effect”. Besides, the LC50 with Artemia salina was 80.1 µM.

Usually IC50 stands for the concentration that gives 50% inhibition.
